# Source: PubChem BioAssay
# Compounds with a hit are over-represented: about 3.4% of the library has one in this group of screens.
# CHT inh: human CHT choline transport inhibition. Q9GZV3. CHT-expressing cells, membrane potential dye, choline response; hits give low values. B-score at 10 µM. actives 0.86% (n = 310,000). AID 488975;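 active = B-score over 3 SD under the library average, and starting fluorescence ratio not unusually high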;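 also: choline stimulus applied at its EC90 after an EC20 pre-addition; B-score computed on integrated fluorescence ratio after choline addition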
# ANO1 block: inhibitors of mouse TMEM16A calcium-activated chloride channel. actives 1.2% (n = 310,000). AID 588511. HEK293 TMEM16A/YFP iodide influx fluorescence, ionomycin. normalized B-score (activity score, 25-100; higher = stronger inhibition) at 10 µM;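 active = ratio plate-corrected score three or more library SD toward inhibition, starting fluorescence score within five deviations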;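 also: score derived from kinetic fluorescence span divided by baseline fluorescence per well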
# Target sequence (Q8BHY3 whole entry, looked up): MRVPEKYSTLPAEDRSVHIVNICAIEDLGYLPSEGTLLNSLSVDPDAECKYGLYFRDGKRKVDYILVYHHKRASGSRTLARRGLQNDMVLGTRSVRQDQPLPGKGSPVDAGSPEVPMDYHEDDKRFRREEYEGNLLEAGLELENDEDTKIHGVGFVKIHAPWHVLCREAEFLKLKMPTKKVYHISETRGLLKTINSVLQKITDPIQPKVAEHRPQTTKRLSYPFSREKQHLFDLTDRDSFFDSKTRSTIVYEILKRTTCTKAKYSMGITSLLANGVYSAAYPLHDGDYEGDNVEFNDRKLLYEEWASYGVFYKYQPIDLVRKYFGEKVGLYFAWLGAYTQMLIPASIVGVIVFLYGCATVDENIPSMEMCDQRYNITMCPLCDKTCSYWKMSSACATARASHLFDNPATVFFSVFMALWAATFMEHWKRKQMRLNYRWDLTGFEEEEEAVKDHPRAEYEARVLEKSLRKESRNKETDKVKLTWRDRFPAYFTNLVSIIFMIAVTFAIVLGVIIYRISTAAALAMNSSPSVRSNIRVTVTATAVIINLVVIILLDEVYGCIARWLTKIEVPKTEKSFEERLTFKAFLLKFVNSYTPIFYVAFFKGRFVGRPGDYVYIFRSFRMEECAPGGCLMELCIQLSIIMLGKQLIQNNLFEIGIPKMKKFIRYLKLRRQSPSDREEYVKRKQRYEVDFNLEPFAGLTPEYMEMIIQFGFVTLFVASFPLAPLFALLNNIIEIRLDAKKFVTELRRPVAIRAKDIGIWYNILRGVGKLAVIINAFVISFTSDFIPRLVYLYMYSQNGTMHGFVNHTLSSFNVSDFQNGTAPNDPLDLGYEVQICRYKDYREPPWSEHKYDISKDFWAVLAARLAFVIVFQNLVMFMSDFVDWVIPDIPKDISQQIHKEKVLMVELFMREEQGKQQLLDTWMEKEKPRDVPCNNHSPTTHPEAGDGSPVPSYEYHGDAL
# IMP-1 inhibitor: blocks Pseudomonas aeruginosa IMP-1 metallo-beta-lactamase; purified IMP-1, nitrocefin hydrolysis, epi-absorbance fluorescence; inhibition, % at 5.6 µM; actives 0.45% (n = 290,000); AID 1556;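 active = inhibition above the mean plus 3 SD of all compounds in the same screening run, cut at about 4.5% in these data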;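 also: 0% = IMP-1 with DMSO and 100% = DMSO wells lacking enzyme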
#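 System – purified recombinant IMP-1 beta-lactamase · Input – IMP-1 dispensed at 0.2 nM · Timing – 15 min preincubation plus 25 min reaction at 25 °C · Signal – Epi-absorbance fluorescence, 480 nm excitation, 530 nm emission · Measure – percent IMP-1 inhibition derived from blank-referenced optical density · Controls – Enzyme-plus-DMSO low control, enzyme-free DMSO high control · Replication – singlicate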
# VIM-2 inhibitor: inhibitors of Pseudomonas aeruginosa VIM-2 metallo-beta-lactamase; actives 0.89% (n = 290,000); inhibition, % at 5.6 µM; purified VIM-2, nitrocefin hydrolysis, epi-absorbance fluorescence;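 active = inhibition above the mean of all tested compounds plus 3 SD, cutoff set per screening run, cut at about 7.5% in these data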;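 also: red hydrolysis product quenches plate fluorescence so inhibitors raise well fluorescence; 0% = enzyme with DMSO and 100% = DMSO without enzyme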
# CHT allo act: human CHT allosteric activation. Q9GZV3. CHT-expressing cells, membrane potential dye, choline EC20; hits give high values; LV-AA mutant CHT in HEK293 cells. B-score at 10 µM. actives 0.49% (n = 310,000). AID 488977;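 active = initial fluorescence not abnormally high and integrated response B-score, plate-corrected, over 3 SD above library mean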
# TMEM16A act: mouse TMEM16A channel activation, primary screen. actives 0.3% (n = 340,000). HEK293 TMEM16A/YFP-H148Q/I152L, iodide quench fluorescence; hits give low values. B-score at 10 µM;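 active = fluorescence-ratio B-score plate-corrected deviation score at least 3 library SD below zero, with starting fluorescence score within 5 deviations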;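 also: channel opened by trigger with iodide after compound preincubation; score built on the fluorescence ratio of max minus min over baseline; more negative score means more quench and so TMEM16A activation or potentiation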
# CHT inh conf: confirmation of human choline transporter CHT inhibitors; shares compounds with CHT inh; actives 70% (n = 2,400); CHT activity remaining % of control (hits give low values), % at 10 µM; CHT-expressing cells, choline membrane potential dye; LV-to-AA substituted CHT, HEK293 cells;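 active = choline transporter activity left, mean of duplicates at 10 µM, below buffer-only control mean minus 3 SD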;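 also: depolarization triggered by choline at its EC90 following an EC20 pre-addition; 0% = hemicholinium-3 full block and 100% = buffer-only control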
# HEK293 CHT ctr: CHT inhibitor counter-screen hit in parental HEK293 cells; membrane potential dye, choline response; active = decrease or increase beyond buffer ±3SD; membrane potential ratio readout (active if shifted either direction beyond buffer ±3SD; no single direction) at 10 µM; shares compounds with CHT inh; actives 4% (n = 2,400); AID 493222;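 also: parental cells lack the transporter so any hit is non-specific; ratio is peak minus trough fluorescence over baseline after EC90 choline challenge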
# The depositor's hits bear a star; i = inactive; · = not tested or not shown.
SMILES,CHT inh,ANO1 block,IMP-1 inhibitor,VIM-2 inhibitor,CHT allo act,TMEM16A act,CHT inh conf,HEK293 CHT ctr
CCc1ccc2oc(C(=O)NCC(c3ccc(OC)cc3)N3CCCCC3)c(C)c2c1 (configuration not stated),-6.04*,i,-2.9,-4.0,i,i,61.2%*,i
O=C(O)CCN1C(=O)CC(N2C(=O)/C(=C/c3ccc(Cl)cc3)SC2=S)C1=O (configuration not stated),-6.21*,i,-3.0,-0.8,i,i,58.2%*,i
CCOC(=O)c1cccc(Nc2ncnc3ccccc23)c1,-8.18*,i,-1.1,1.2,i,i,24.9%*,i
CCC(=O)N1CCc2cc(Br)cc(S(=O)(=O)NC3CCN(Cc4ccccc4)CC3)c21,-9*,i,-1.4,-1.5,i,i,37.7%*,3.18*
O=C(Cn1ncc2c1-c1ccccc1OC2)N(Cc1ccco1)C1CCCCC1,-4.95*,i,-3.0,-4.0,i,i,i,i
Cc1ccnc(NS(=O)(=O)c2ccc(NC(=O)CCc3ccccc3)cc2)n1,i,i,-1.9,-1.1,i,i,·,·
CSc1nnc(-c2sccc2OCc2ccc(C)cc2)n1C,-5.35*,i,-2.0,-1.2,i,i,67.5%*,-9.82*
CC(=O)Nc1ccc(C(=O)CN2C(=O)NC3(CCOc4ccccc43)C2=O)c(F)c1 (configuration not stated),·,·,·,·,·,i,·,·
CC1CCCC(NC(=O)c2ccc(CNc3c(N4CCCC4)c(=O)c3=O)cc2)C1C (configuration not stated),-12.8*,i,-3.4,-1.6,i,i,0.2%*,i
COc1cc(C)c(Br)cc1S(=O)(=O)N1CCCC1,-5.08*,i,1.1,-1.4,i,i,i,i
Oc1c(Cl)cc(Cl)cc1C=Nc1ccc(Br)cc1,-6.54*,i,-3.4,-4.0,i,i,51.1%*,i
Cc1nc(N2CCCCC2C)c2c(C)c(C(=O)Nc3ccccc3C(F)(F)F)sc2n1 (configuration not stated),-7.49*,i,-1.9,-1.7,i,i,i,i
Cn1cc(C(=O)N2CCc3ccccc3C2)c(=O)c2cc(S(=O)(=O)N3CCOCC3)ccc21,-6.05*,i,-2.8,-2.1,i,i,i,i
O=C(CSc1ccccc1)NCc1ccccc1,i,i,-2.0,-1.0,i,i,·,·
O=[N+]([O-])c1cc(S(=O)(=O)C(F)(F)F)ccc1Sc1nc2ccccc2[nH]1,i,i,-1.5,-5.4,i,i,·,·
O=S(=O)(NC1CCN(Cc2ccccc2)CC1)c1ccc2ccccc2c1,-5.68*,i,-0.6,-0.1,i,i,i,i
CCCCC(Br)C(=O)Nc1ccc(S(=O)(=O)Nc2cc(C)nc(C)n2)cc1 (configuration not stated),-5.77*,i,-4.5,-6.9,i,i,14.5%*,i
Cc1ccnc(NS(=O)(=O)c2ccc(NC(=O)CC(C)c3ccccc3)cc2)n1 (configuration not stated),i,i,-2.8,-3.0,i,i,·,·
CCCNC(=O)N1CCCC(C(=O)c2cccc(Cl)c2)C1 (configuration not stated),-5.24*,i,-2.9,-7.3,i,i,59.9%*,i
COc1ccc(/C=C/C(=O)Nc2ccc(NC(C)=O)cc2)cc1S(=O)(=O)N1CCOCC1,i,i,-3.8,-0.6,i,i,·,·
CCOc1ccc(OCCNC(=O)c2cc(C3CC3)nc3c2cnn3C(C)C)cc1,·,·,·,·,·,i,·,·
CC(C)N(CCNC(=O)c1cn(C)c2ccc(S(=O)(=O)N(C)C)cc2c1=O)Cc1ccccc1,i,i,2.0,-0.4,i,i,·,·
Oc1ccc(/C=N/n2c(-c3ccccc3)n[nH]c2=S)cc1Br,-5.98*,i,-3.7,7.7,i,i,54.5%*,i
C[C@@H](NC(=O)c1[nH]cnc1C(=O)Nc1nccs1)c1ccccc1,·,·,·,·,·,i,·,·
Cc1noc(C)c1CSc1nc2[nH]ncc2c(=O)n1-c1ccccc1,-5.51*,i,-1.1,-0.9,i,i,i,i
SMILES,CHT inh,ANO1 block,IMP-1 inhibitor,VIM-2 inhibitor,CHT allo act,TMEM16A act,CHT inh conf,HEK293 CHT ctr
CN1/C(=C/C(=O)c2nc(S(C)(=O)=O)ncc2Cl)C(C)(C)c2ccccc21,-11.1*,i,-0.9,-0.1,i,i,54.2%*,i
Cc1ccc(C(=O)N2CCN(c3ccccc3)CC2)cc1S(=O)(=O)N1CCCC1,-9.52*,i,-0.6,-2.3,i,i,55.4%*,i
Cc1cc(NS(=O)(=O)c2ccc(NC(=O)COc3c(C)cc(Br)cc3C)cc2)no1,-6.01*,i,-4.2,-4.0,i,i,34.3%*,i
CCC(NC(=S)NC1CCCCC1)c1ccccc1 (configuration not stated),i,i,-2.6,-3.8,i,i,·,·
COc1cc(OC)cc(C(=O)NCC(=O)OC2CCCCC2=O)c1 (configuration not stated),·,·,·,·,·,i,·,·
CCn1c(=O)n(CC)c2cc(S(=O)(=O)N3CCc4ccccc43)ccc21,-5.88*,i,-1.7,-0.4,i,i,43.9%*,i
COc1ccc(NC(=O)CCCNC(=O)c2ccc(Cl)cc2)cc1OC,-6.59*,i,-1.0,-2.5,i,i,i,i
CC(=O)Nc1ccc(NC(=O)c2ccc(Cl)c(S(=O)(=O)N3CCc4ccccc43)c2)cc1,·,·,·,·,·,i,·,·
Cc1ccc(C(=O)N/C(=C/c2ccco2)C(=O)Nc2cccc(C)c2)cc1,-5.72*,i,-0.6,-1.6,i,i,61.6%*,i
CCN(CC)c1ccc(C(=C2C=CC(=[N+](CC)CC)C=C2)c2ccc(S(=O)(=O)O)cc2S(=O)(=O)[O-])cc1,·,·,·,·,·,i,·,·
Cc1coc2c(C)c3oc(=O)c(CCC(=O)N(C)CC(=O)O)c(C)c3cc12,i,i,-3.9,3.0,i,i,·,·
CCCCn1c(SCC(=O)N2c3ccccc3CCc3ccccc32)nc2c1c(=O)n(C)c(=O)n2C,i,i,-3.1,-2.2,i,i,·,·
O=C(Nc1nnc(SCC(=O)N2CCOCC2)s1)c1ccccc1Cl,i,i,-2.9,0.7,i,i,·,·
